Assay results taken from ChEMBL document CHEMBL1141109, “Synthesis of an estrogen receptor beta-selective radioligand: 5-[18F]fluoro-(2R,3S)-2,3-bis(4-hydroxyphenyl)pentanenitrile and comparison of in vivo distribution with 16alpha-[18F]fluoro-17beta-estradiol” (J Med Chem, 2005).
One block for each compound: values may come before it.

Experiments:
[1] = Biodistribution of [18F]FES in beta estrogen receptor knock out mouse uterus after 30 min; (n=3); format: ADME, organism-based; conditions: in vivo, 0.5 h
[2] = Biodistribution of [18F]FES in alpha estrogen receptor knock out mouse spleen after 30 min; (n=3); format: ADME, organism-based; conditions: in vivo, 0.5 h
[3] = Biodistribution of [18F]FES in beta estrogen receptor knock out mouse lung after 30 min(n=2); mice in nonestrus stage; format: ADME, organism-based; conditions: in vivo, 0.5 h
[4] = Biodistribution of [18F]-FES in alpha estrogen receptor knock out mouse bone after 2 h; (n=3); format: ADME, organism-based, Bone element; conditions: in vivo
Method in brief: (§1)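 Female αERKO mice were rested 48 h after shipping and fed estrogen-free chow. They were staged by daily vaginal smears and studied in diestrus. Each received 13 µCi [18F]FES in 100 µL 10% ethanol/saline and was sacrificed at 30 min, 1 h or 2 h (n = 3 per time). Tissue uptake is given as %ID/g ± SD.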

[5] = Biodistribution of [18F]FES in beta estrogen receptor knock out mouse blood after 30 min; (n=3); format: ADME, organism-based; conditions: in vivo, 0.5 h
[6] = Biodistribution of [18F]FES in beta estrogen receptor knock out mouse heart after 2 h; (n=3); format: ADME, organism-based; conditions: in vivo
[7] = Biodistribution of [18F]FES in beta estrogen receptor knock out mouse liver after 2 h; (n=3); format: ADME, organism-based; conditions: in vivo
[8] = Biodistribution of [18F]FES in alpha estrogen receptor knock out mouse heart after 2 h; (n=3); format: ADME, organism-based; conditions: in vivo; method in brief: as §1
[9] = Biodistribution of [18F]FES in beta estrogen receptor knock out mouse bone after 1 h; (n=3); format: ADME, organism-based, Bone element; conditions: in vivo
[10] = Biodistribution of [18F]FES in alpha estrogen receptor knock out mouse thymus after 1 h; (n=3); format: ADME, organism-based; conditions: in vivo
[11] = Biodistribution of [18F]FES in alpha estrogen receptor knock out mouse brain after 30 min; (n=3); format: ADME, organism-based; conditions: in vivo, 0.5 h
Method in brief: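 Female αERKO mice rested 48 h after shipping and fed estrogen-free chow. Estrous stage was checked by daily vaginal smears, and mice were used in diestrus. Each received 13 µCi [18F]FES in 100 µL 10% ethanol/saline. Animals were sacrificed at 30 min, 1 h or 2 h (n = 3 each). Tissue uptake is reported as %ID/g ± SD.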

[12] = Biodistribution of [18F]FES in alpha estrogen receptor knock out mouse heart after 30 min; (n=3); format: ADME, organism-based; conditions: in vivo, 0.5 h; method in brief: as §1
[13] = Biodistribution of [18F]FES in alpha estrogen receptor knock out mouse liver after 30 min; (n=3); format: ADME, organism-based; conditions: in vivo, 0.5 h; method in brief: as §1
[14] = Biodistribution of [18F]FES in beta estrogen receptor knock out mouse spleen after 30 min; (n=3); format: ADME, organism-based; conditions: in vivo, 0.5 h
[15] = Biodistribution of [18F]FES in beta estrogen receptor knock out mouse thymus after 30 min; (n=3); format: ADME, organism-based; conditions: in vivo, 0.5 h
[16] = Biodistribution of [18F]FEDPN in beta estrogen receptor knock out mouse liver after 30 min; (n=3); format: ADME, organism-based; conditions: in vivo, 0.5 h
Method in brief: (§2)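 αERKO and βERKO mice, staged by daily vaginal smears and kept on estrogen-free chow, were studied in a nonestrous stage. Each mouse received 11 μCi of tracer in 130 μL of 10% ethanol/saline. Mice were killed at 30 min, 1 h or 2 h (n = 3 each). Organs were removed, blotted, weighed and gamma-counted against an injectate standard. Uptake is given as %ID/g ± SD.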

[17] = Biodistribution of [18F]-FEDPN in beta estrogen receptor knock out mouse thymus after 30 min; (n=3); format: ADME, organism-based; conditions: in vivo, 0.5 h
Method in brief: (§3)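 ERKO female mice (αERKO or βERKO), rested 48 h after shipping, placed on estrogen-free chow, and staged by daily vaginal smears. Injected in a nonestrous stage with 11 µCi [18F]FEDPN in 130 µL of 10% ethanol/saline. Killed at 30 min, 1 h or 2 h. Organs counted and reported as %ID/g ± SD, three animals per point.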

[18] = Biodistribution of [18F]FEDPN in alpha estrogen receptor knock out mouse kidney after 30 min; (n=3); format: ADME, organism-based; conditions: in vivo, 0.5 h; method in brief: as §3
[19] = Biodistribution of [18F]FEDPN in alpha estrogen receptor knock out mouse thymus after 30 min; (n=3); format: ADME, organism-based; conditions: in vivo, 0.5 h; method in brief: as §2
[20] = Biodistribution of [18F]-FEDPN in rat uterus after 2 h when given in tail vein; (n=5); format: ADME, organism-based; conditions: in vivo, iv
Method in brief: (§4)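 Immature female Sprague–Dawley rats (<25 days old) anesthetized with isoflurane/O2. Given 20 µCi tracer by tail vein in 150 µL of 20% ethanol/saline. […] Killed at 30 min, 1 h or 2 h. Blood and organs blotted, weighed and gamma-counted against a standard dilution of the injectate. Reported as %ID/g ± SD, n=5.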

[21] = Biodistribution of [18F]FEDPN in rat bone after 30 min when given in tail vein; (n=5); format: ADME, organism-based, Bone element; conditions: in vivo, iv, 0.5 h
Method in brief: (§5)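 Immature female Sprague–Dawley rats (<25 days old) under isoflurane/O2 got 20 µCi tracer in 150 µL 20% ethanol/saline by tail vein. […] Rats were killed at 30 min, 1 h or 2 h. Organs were blotted, weighed and gamma-counted against an injectate standard. Data are %ID/g ± SD, five rats per point.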

[22] = Biodistribution of [18F]FEDPN in beta estrogen receptor knock out mouse brain after 2 h; (n=3); format: ADME, organism-based; conditions: in vivo; method in brief: as §2
[23] = Biodistribution of [18F]-FEDPN in rat fat after 2 hr when given in tail vein; (n=5); format: ADME, organism-based, Adipose tissue; conditions: in vivo, iv; method in brief: as §4
[24] = Biodistribution of [18F]-FEDPN in rat bone after 2 h when given in tail vein; (n=5); format: ADME, organism-based, Bone element; conditions: in vivo, iv; method in brief: as §4
[25] = Biodistribution of [18F]-FEDPN in rat spleen after 2 hr when given in tail vein; (n=5); format: ADME, organism-based; conditions: in vivo, iv; method in brief: as §4
[26] = Biodistribution of [18F]-FEDPN in rat thymus after 2 hr when given in tail vein; (n=5); format: ADME, organism-based; conditions: in vivo, iv; method in brief: as §4
[27] = Biodistribution of [18F]FEDPN in rat kidney after 30 min when given in tail vein; (n=5); format: ADME, organism-based; conditions: in vivo, iv, 0.5 h; method in brief: as §5
[28] = Biodistribution of [18F]FEDPN in rat uterus after 30 min when given in tail vein; (n=5); format: ADME, organism-based; conditions: in vivo, iv, 0.5 h; method in brief: as §5
[29] = Biodistribution of [18F]-FEDPN in rat blood after 1 hr block when given in tail vein; (n=5); format: ADME, organism-based; conditions: in vivo, iv; method in brief: as §4
[30] = Biodistribution of [18F]-FEDPN in rat heart after 1 hr block when given in tail vein; (n=5); format: ADME, organism-based; conditions: in vivo, iv; method in brief: as §4
[31] = Biodistribution of [18F]FEDPN in beta estrogen receptor knock out mouse heart after 2 h; (n=3); format: ADME, organism-based; conditions: in vivo; method in brief: as §2
[32] = Biodistribution of [18F]FEDPN in beta estrogen receptor knock out mouse liver after 2 h; (n=3); format: ADME, organism-based; conditions: in vivo; method in brief: as §2
[33] = Biodistribution of [18F]FEDPN in alpha estrogen receptor knock out mouse lung after 30 min; (n=3); format: ADME, organism-based; conditions: in vivo, 0.5 h; method in brief: as §2
[34] = Biodistribution of [18F]FEDPN in alpha estrogen receptor knock out mouse thymus after 1 h; (n=3); format: ADME, organism-based; conditions: in vivo; method in brief: as §2
[35] = Biodistribution of [18F]-FEDPN in alpha estrogen receptor knock out mouse uterus after 1 h; (n=3); format: ADME, organism-based; conditions: in vivo; method in brief: as §3
[36] = target: Estrogen receptor (Mus musculus) (UniProt O08537+P19785); test: Ratio of [18F]FEDPN uptake in ovaries of ERbeta KO-mouse and ERalpha KO-mouse (nonestrus) after 2 hr
Chain of Estrogen receptor (Mus musculus) (O08537 whole entry, looked up): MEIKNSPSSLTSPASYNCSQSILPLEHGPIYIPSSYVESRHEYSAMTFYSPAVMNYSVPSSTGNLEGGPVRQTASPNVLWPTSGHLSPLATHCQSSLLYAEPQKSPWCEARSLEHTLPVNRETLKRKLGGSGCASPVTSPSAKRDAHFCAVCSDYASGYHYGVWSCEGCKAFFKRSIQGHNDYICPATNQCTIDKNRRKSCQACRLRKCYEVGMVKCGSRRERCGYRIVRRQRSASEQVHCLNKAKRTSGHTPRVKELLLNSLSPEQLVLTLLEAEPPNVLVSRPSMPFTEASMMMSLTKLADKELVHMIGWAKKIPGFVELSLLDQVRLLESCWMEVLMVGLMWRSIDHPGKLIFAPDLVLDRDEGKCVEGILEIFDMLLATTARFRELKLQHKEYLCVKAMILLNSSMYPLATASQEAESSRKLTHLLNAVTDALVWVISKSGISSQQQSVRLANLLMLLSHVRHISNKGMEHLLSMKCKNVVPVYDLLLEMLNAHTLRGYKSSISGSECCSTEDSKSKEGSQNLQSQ
Chain of Estrogen receptor (Mus musculus) (P19785 whole entry, looked up): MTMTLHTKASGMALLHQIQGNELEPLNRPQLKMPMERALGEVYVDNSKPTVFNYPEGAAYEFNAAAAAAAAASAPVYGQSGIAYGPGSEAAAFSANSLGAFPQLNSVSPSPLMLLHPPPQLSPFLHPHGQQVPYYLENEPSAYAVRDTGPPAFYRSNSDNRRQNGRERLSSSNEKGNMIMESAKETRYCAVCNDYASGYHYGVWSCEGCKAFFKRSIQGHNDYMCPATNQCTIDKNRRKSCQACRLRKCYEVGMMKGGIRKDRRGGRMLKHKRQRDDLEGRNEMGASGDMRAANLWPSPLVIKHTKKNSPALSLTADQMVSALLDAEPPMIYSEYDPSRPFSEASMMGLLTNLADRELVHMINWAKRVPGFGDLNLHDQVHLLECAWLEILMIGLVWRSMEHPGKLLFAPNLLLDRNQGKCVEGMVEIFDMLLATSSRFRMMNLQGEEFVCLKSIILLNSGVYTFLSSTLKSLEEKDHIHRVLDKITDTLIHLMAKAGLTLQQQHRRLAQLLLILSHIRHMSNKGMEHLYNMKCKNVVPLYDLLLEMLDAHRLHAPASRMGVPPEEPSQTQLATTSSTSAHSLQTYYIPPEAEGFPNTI

Biodistribution [1]: 8.34 %ID/g
Biodistribution [2]: 0.59 %ID/g
Biodistribution [3]: 3.57 %ID/g
Biodistribution [4]: 0.23 %ID/g
Biodistribution [5]: 0.67 %ID/g
Biodistribution [6]: 0.2 %ID/g
Biodistribution [7]: 4.54 %ID/g
Biodistribution [8]: 0.1 %ID/g
Biodistribution [9]: 1.08 %ID/g
Biodistribution [10]: 0.21 %ID/g
Biodistribution [11]: 0.41 %ID/g
Biodistribution [12]: 0.62 %ID/g
Biodistribution [13]: 7.47 %ID/g
Biodistribution [14]: 1.4 %ID/g
Biodistribution [15]: 1.38 %ID/g
SMILES: C[C@]12CC[C@@H]3c4ccc(O)cc4CC[C@H]3[C@@H]1C[C@@H](F)[C@@H]2O [FLUOROESTRADIOL]

Biodistribution [16]: 4.55 %ID/g
Biodistribution [17]: 1.2 %ID/g
Biodistribution [18]: 7.22 %ID/g
Biodistribution [19]: 1.27 %ID/g
Biodistribution [20]: 0.28 %ID/g
Biodistribution [21]: 2.12 %ID/g
Biodistribution [22]: 0.3 %ID/g
Biodistribution [23]: 0.1 %ID/g
Biodistribution [24]: 1.88 %ID/g
Biodistribution [25]: 0.06 %ID/g
Biodistribution [26]: 0.08 %ID/g
Biodistribution [27]: 2 %ID/g
Biodistribution [28]: 0.95 %ID/g
Biodistribution [29]: 0.3 %ID/g
Biodistribution [30]: 0.19 %ID/g
Biodistribution [31]: 0.21 %ID/g
Biodistribution [32]: 2.04 %ID/g
Biodistribution [33]: 4.32 %ID/g
Biodistribution [34]: 0.68 %ID/g
Biodistribution [35]: 0.37 %ID/g
Ratio [36]: 0.61
SMILES: N#C[C@H](c1ccc(O)cc1)[C@@H](CCF)c1ccc(O)cc1
